Bioassay records deposited in PubChem BioAssay by SRMLSC.
PostGolgi ctrl – inhibits growth of the yeast control strain; efflux-deficient yeast background strain, growth absorbance A615, 16 h; inhibition, % at 10 µM; 98,000 tested, 5% active
Her2 expr inh – Her2 kinase expression inhibition. SKBR-3 HER2 protein level, AlphaScreen, 18-24 h; stronger effect = lower value. P04626. HER2 level % of control, % at 10 µM. 65,000 tested, 0.69% active. AID 645;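 active = HER2 level under 5% of the carrier-only control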;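 note: 100% = DMSO carrier and 0% = 500 nM PU-H71 HSP90 inhibitor; lower value means stronger loss of Her2 protein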
PostGolgi yeast – growth inhibition of a yeast mutant, post-Golgi transport screen. post-Golgi transport phenotypic cell assay. inhibition, % at 10 µM. 98,000 tested, 0.9% active. AID 739;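 note: yeast cells grown in 1536-well plates; yeast grown about 18 h at 30C before absorbance read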
E coli WT exp – growth inhibitors of E. coli BW25113 wild type | AID 710 | growth inhibition, % at 100 µM | 98,000 tested, 0.15% active | OD600 absorbance;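 active = growth inhibition above about 50% at one test dose, limit read from the data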;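 note: growth measured after 20 h incubation at 37 °C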
Ecoli tolC – blocks growth of E. coli BW25113 tolC mutant | OD615 | growth inhibition, % at 10 µM (by protocol) | 65,000 tested, 2.2% active | AID 573;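 active = growth inhibition at or above a cutoff equal to the mean over every tested compound plus 3 SD, cut at about 60% in these data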;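 note: growth measured after 20 h incubation at 37 °C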
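Test system: E. coli BW25113 ΔtolC::kan bacteria | Medium: Kanamycin-containing LB broth (50 µg/mL) | Dosing: One dose of 10 µM final | Times: 20 h incubation with compound, 37 °C | Detection: Optical density read at 615 nm | Read-out basis: Percent growth inhibition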
Active calls of the source: *; . = no result shown. Compounds with a hit are over-represented: about 6.6% of the library has one in this group of screens. Cut-off read from the data, not from the text of the source, unless noted: active = inhibition above about 30%; inactive = the rest.

SMILES | PostGolgi ctrl | Her2 expr inh | PostGolgi yeast | E coli WT exp | Ecoli tolC
N#Cc1c(N2CCN(C(=O)c3ccco3)CC2)nc(-c2ccccc2)c2c1CCCC2 | 22.7 | 30.5 | 52.0* | -7.0 | 53.2
Cc1nc(N2CCN(Cc3ccc4c(c3)OCO4)CC2)c2oc3ccccc3c2n1 | . | 40.4 | . | . | 95.2*
CC(=O)Nc1ccc(-c2nnc(SCC(=O)n3c4c(c5ccccc53)CCCC4)n2C)cc1 | 2.8 | 76.4 | 5.8 | 2.0 | 12.3
CCC(Sc1nc2cc3c(cc2c(=O)n1Cc1ccco1)OCO3)C(=O)Nc1cccc(OC)c1 (configuration not stated) | 17.1 | -16.9* | -11.3 | -16.0 | -11.8
CCCC(=O)Nn1cnc2c(c1=O)C1(CCCCC1)Cc1ccccc1-2 | 34.8* | . | -1.5 | 4.0 | .
CCOc1ccc(-c2nc(C#N)c(N3CCCCCC3)o2)cc1 | 18.1 | 100.1 | -3.5 | -14.0 | 67.9*
COc1ccc(N2CCN(C(CNC(=O)C3CCCCC3)c3cccnc3)CC2)cc1 (configuration not stated) | 35.0* | 98.4 | 3.2 | 2.0 | -8.5
CC1(C)CC(c2csc(N)n2)CCO1 (configuration not stated) | 0.3 | 104.4 | 9.0 | -5.0 | -15.8
O=C1CC(c2cccc([N+](=O)[O-])c2)c2ccc3ccccc3c2N1 (configuration not stated) | 53.9* | . | 9.3 | -3.0 | .
COC(=O)C(C(C)=O)C1=C/C(=N\S(=O)(=O)c2ccc(C)cc2)c2ccccc2C1=O (configuration not stated) | 5.9 | . | 0.9 | 8.0 | .
O=C(CSCc1ccc(Cl)cc1)c1ccco1 | -0.2 | 104.2 | 5.2 | -2.0 | 6.7
CCCC(c1nnnn1CC(=O)OCC)N(Cc1cc2c(C)cc(C)cc2[nH]c1=O)C1CCCC1 (configuration not stated) | 0.3 | 90.0 | 12.3 | -11.0 | 12.7
CCCc1oc2c(c(=O)c1CC)C(=O)CC(C)(C)C2 | 6.3 | 96.0 | 1.8 | 4.0 | -16.2
O=C(Cn1ccsc1=NC(=O)C(F)(F)F)c1ccccc1 | 13.6 | . | -6.7 | 4.0 | .
O=C(c1ccc2c(=O)n(C3CCCC3)c(=S)[nH]c2c1)N1CCc2ccccc21 | 99.0* | . | 66.5* | -5.0 | .
Cc1ccc2[nH]c(=O)c(C(c3nnnn3CC3CCCO3)N3CCCc4ccccc43)cc2c1 (configuration not stated) | -10.9 | 116.0 | 4.4 | -24.0 | 26.2
CCN(CC)S(=O)(=O)c1ccc2[nH]cc(C(=O)NCCC3=CCCCC3)c(=O)c2c1 | -1.6 | 38.3 | -2.9 | -6.0 | 97.7*
CCc1ccc(N2CC(C(=O)N/N=C/c3cccc([N+](=O)[O-])c3)CC2=O)cc1 (configuration not stated) | 10.0 | . | -5.0 | -5.0 | .
O=C(c1cn(-c2ccccc2)nc1-c1cccs1)N1CCN(c2ccccc2)CC1 | 44.1* | . | -1.3 | -18.0 | .
CCOC(=O)c1ccc(NC(=O)CCC(=O)OC)cc1 | 30.4* | 100.3 | -0.5 | 10.0 | -7.1
Cc1cccc(OCCCSc2nc3ccccc3[nH]2)c1 | 33.6* | . | 2.5 | 8.0 | .
COc1ccccc1NCC(=O)N/N=C/c1cccnc1 | 13.9 | . | 0.2 | -14.0 | .
COc1ccccc1NC(=O)c1cn(C)c(=O)c2cc(OC)c(OC)cc12 | 8.4 | 95.5 | 2.8 | -1.0 | -5.7
O=C(Nc1ccccc1Cl)c1cccc(NS(=O)(=O)c2ccccc2)c1 | 19.8 | . | -10.9 | 5.0 | .
CC1CC(C)CN(C(=O)CSc2nnc(-c3ccc(Cl)cc3)o2)C1 (configuration not stated) | 15.8 | 96.5 | -11.9 | 2.0 | 5.1
SMILES | PostGolgi ctrl | Her2 expr inh | PostGolgi yeast | E coli WT exp | Ecoli tolC
COc1ccc(C2CC(c3ccccc3)n3nnnc3N2)cc1 (configuration not stated) | -1.0 | . | -2.9 | 2.0 | .
COCCCn1cc(C(=O)c2cc(OC)ccc2OCC(=O)Nc2cc(C)on2)cc(C#N)c1=O | 14.2 | . | -5.9 | -15.0 | .
CC(c1nnc(SCC(=O)c2c(N)n(C)c(=O)n(C)c2=O)n1-c1ccc(Cl)cc1)N(C)C (configuration not stated) | 37.4* | 93.8 | 14.3 | 0.0 | 1.3
O=C(N/N=C/c1c[nH]c2ccc(Br)cc12)c1ccn(Cc2ccc(Cl)cc2)n1 | 56.5* | . | 3.3 | -8.0 | .
CCCCn1c(SCC(=O)Nc2nc(C)cs2)nnc1-c1cccnc1 | 39.4* | 85.0 | -4.6 | 1.0 | -9.5
O=C(Cc1ccccc1)Nc1ccccc1N1CCN(c2ccccc2)CC1 | 5.0 | 90.7 | 6.5 | 0.0 | 63.1*
COc1ccc(OC)c(NC(=S)N2CCN(C/C=C/c3ccccc3)CC2)c1 | 17.7 | . | 1.3 | 5.0 | .
Cc1ccc(C2CN=NC23CCc2ccccc2C3=O)cc1 (configuration not stated) | 14.8 | . | -6.4 | 2.0 | .
O=C(CN1CCN(S(=O)(=O)c2ccc(Br)cc2)CC1)Nc1ccc2c(c1)OCO2 | -0.5 | 84.6 | -0.8 | -16.0 | 5.7
COc1ccc(CCNC(=O)C2CCCN(Cc3nc(-c4ccccc4C)oc3C)C2)cc1OC (configuration not stated) | -3.9 | 92.1 | 8.2 | 9.0 | 12.8
Cn1c(Oc2ccc3c(c2)OCO3)nc2c1c(=O)n(Cc1ccccc1)c(=O)n2C | 31.4* | . | 5.1 | -8.0 | .
COC(=O)c1cc(=O)n(Cc2cccs2)c(=NCc2cccs2)s1 | 31.3* | 65.8 | 9.5 | -11.0 | -8.4
Cc1cccc2cc(CN(Cc3nnnn3Cc3ccco3)C3CCCC3)c3nnnn3c12 | 42.6* | 80.9 | 16.6 | -13.0 | 28.2
Cc1ccc(S(=O)(=O)N/N=C2/CC(c3ccccc3)Oc3ccccc32)cc1[N+](=O)[O-] (configuration not stated) | 36.1* | . | -7.7 | -8.0 | .
O=c1[nH]c(CN(CCO)CCO)nc2c1C1(CCCCC1)Cc1ccccc1-2 | 1.8 | 96.5 | -0.8 | -5.0 | 1.3
CCn1cc(C(=O)O)c(=O)c2cnc(N3CCN(C(=O)Nc4cccc5ccccc45)CC3)nc21 | . | 77.5 | . | . | 18.4
CCC(Sc1nc2cc3c(cc2c(=O)n1Cc1ccco1)OCO3)C(=O)NCCOC (configuration not stated) | 31.0* | . | 9.8 | 3.0 | .
CCC1CCc2c(sc(NC(=O)c3ccoc3C)c2C(N)=O)C1 (configuration not stated) | 30.3* | 62.0 | -1.1 | -3.0 | 11.5
CCCCOc1ccc(-c2ncc(C(=O)O)c(C)n2)cc1 | 3.6 | 66.3 | 43.8* | -5.0 | 28.4
CC(C)CCn1c(Sc2nc3ccccc3s2)nc2c1c(=O)[nH]c(=O)n2C | 33.2* | 98.2 | -6.3 | 8.0 | 12.3
CN1CCN(CC(=O)N2c3ccccc3C(C)(c3ccc(Cl)cc3)CC2(C)C)CC1 (configuration not stated) | 38.8* | . | 2.8 | 3.0 | .
COc1ccc(CNc2nc3nc4c(c(=O)n3[nH]2)CCC4)cc1 | 9.7 | . | 13.6 | -7.0 | .
CC1CCN(c2c(NCc3ccc(C(=O)NCC4COc5ccccc5O4)cc3)c(=O)c2=O)CC1 (configuration not stated) | . | 91.3 | . | . | 3.9
COc1ccc(N(C)C(=O)CCS(=O)(=O)c2cccc3nonc23)c(OC)c1 | 33.6* | . | -1.1 | -12.0 | 11.6
O=C(NCC(c1cccnc1)N1CCOCC1)c1cccc(Cl)c1 (configuration not stated) | 7.2 | 112.8 | -4.2 | -1.0 | -14.5
Cc1ccccc1Nc1nc(CSc2nnnn2-c2ccccc2)cs1 | 4.2 | . | -11.1 | -9.0 | .
O=C(O)c1cc(-c2ccc(/C=N/Nc3ccc(Cl)cc3)o2)ccc1Cl | 10.5 | . | 62.9* | 4.0 | .
CCc1nc(SCC(=O)N2CCN(C(=O)c3ccco3)CC2)c2c3c(sc2n1)CCCC3 | 7.1 | 66.8 | 12.0 | 3.0 | 46.1
Cc1ccc2[nH]c(=O)c(CN(Cc3nnnn3Cc3ccccc3)C3CCCC3)cc2c1 | -2.0 | 72.9 | -9.0 | -4.0 | 74.5*
Cn1cnnc1SCC(=O)Nc1ccc2nc(SCc3ccccc3F)sc2c1 | 15.7 | . | -2.6 | -8.0 | .
